Experiments:
[1] = tested on: Human immunodeficiency virus 1; experiment: Antiviral activity against HIV1 pseudovirus in U87 cells expressing CD4 and CCR5 after 72 hrs by M33 pseudotyped assay; type: functional, organism-based, U-87MG ATCC; settings: Human immunodeficiency virus 1, U-87 MG
Procedure, shortened: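 M33 pseudotyped viral attachment assay giving IC50 values. Specificity for HIV was judged by counter-screening against AMLV-pseudotyped virus at concentrations above 100× the M33 IC50.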

[2] = Cytotoxicity against human U87 cells expressing CD4 and CXCR4; type: cell-based, U-87MG ATCC

Compound	IC50 [1] [µM]	CC50 [2] [µM]
COc1cccc2[nH]cc(S(=O)(=O)N3CCN(C(=O)c4ccccc4)C[C@H]3C)c12	4.2	> 40
C[C@@H]1CN(C(=O)c2ccccc2)CCN1S(=O)(=O)c1c[nH]c2c(-n3ccnn3)ccc(F)c12	0.15	> 40
C[C@@H]1CN(C(=O)c2ccccc2)CCN1S(=O)(=O)c1c[nH]c2c(-n3cc(CO)nn3)nccc12	0.25	> 40
C[C@@H]1CN(C(=O)c2ccccc2)CCN1S(=O)(=O)c1c[nH]c2ncccc12	0.86	> 40
COC(=O)[C@@H]1CN(C(=O)c2ccccc2)CCN1S(=O)(=O)c1c[nH]c2ncccc12	> 20	> 40
C[C@@H]1CN(S(=O)(=O)c2c[nH]c3ncccc23)CCN1C(=O)c1ccccc1	13	> 40
C[C@@H]1CN(C(=O)c2ccccc2)CCN1S(=O)(=O)c1c[nH]c2ccccc12	0.43	> 40
COc1ncc(OC)c2c(C(=O)C(=O)N3CCN(C(=O)c4ccccc4)CC3)c[nH]c12	0.026	> 40
C[C@@H]1CN(C(=O)c2ccccc2)CCN1S(=O)(=O)c1c[nH]c2c(C#N)cc(F)cc12	10	> 40
C[C@@H]1CN(C(=O)c2ccccc2)CCN1S(=O)(=O)c1c[nH]c2c(-n3nccn3)ccc(F)c12	0.2	> 40
C[C@@H]1CN(C(=O)c2ccccc2)CCN1S(=O)(=O)c1c[nH]c2c(-n3cncn3)ccc(F)c12	0.5	> 40
C[C@@H]1CN(C(=O)c2ccccc2)CCN1S(=O)(=O)c1c[nH]c2c(-n3ccnc3)nccc12	0.08	> 40
C[C@H]1CN(S(=O)(=O)c2c[nH]c3ncccc23)CCN1C(=O)c1ccccc1	> 20	> 40
C[C@@H]1CN(C(=O)c2ccccc2)CCN1S(=O)(=O)c1c[nH]c2c(-n3nccn3)ncc(F)c12	0.62	> 40
C[C@@H]1CN(C(=O)c2ccccc2)CCN1S(=O)(=O)c1c[nH]c2c(-n3ccnc3)ncc(F)c12	0.036	> 40
CC[C@@H]1CN(C(=O)c2ccccc2)CCN1S(=O)(=O)c1c[nH]c2ncccc12	16	> 40
C[C@@H]1CN(C(=O)c2cc3ccccc3o2)CCN1S(=O)(=O)c1c[nH]c2ncccc12	3	> 40
C[C@@H]1CN(C(=O)c2ccccn2)CCN1S(=O)(=O)c1c[nH]c2ncccc12	3.3	> 40
C[C@@H]1CN(C(=O)c2ccccc2)CCN1S(=O)(=O)c1c[nH]c2c(-n3ccnn3)ncc(F)c12	0.007	> 40
C[C@H]1CN(C(=O)c2ccccc2)CCN1S(=O)(=O)c1c[nH]c2ncccc12	> 20	> 40

Compound	IC50 [1] [µM]	CC50 [2] [µM]
C[C@@H]1CN(C(=O)c2csc(N)n2)CCN1S(=O)(=O)c1c[nH]c2ncccc12	0.52	> 40
C[C@@H]1CN(C(=O)c2cccc(Cl)c2)CCN1S(=O)(=O)c1c[nH]c2ncccc12	8.4	> 40
C[C@@H]1CN(C(=O)c2cnccn2)CCN1S(=O)(=O)c1c[nH]c2ncccc12	9.1	> 40
Cc1ccc(C(=O)N2CCN(S(=O)(=O)c3c[nH]c4ncccc34)[C@H](C)C2)s1	2.3	> 40
CC1(C)CN(C(=O)c2ccccc2)CCN1S(=O)(=O)c1c[nH]c2ncccc12	> 20	> 40
C[C@@H]1CN(C(=O)c2csc(Br)n2)CCN1S(=O)(=O)c1c[nH]c2ncccc12	0.42	> 40
C[C@@H]1CN(C(=O)c2ccccc2)CCN1S(=O)(=O)c1c[nH]c2c(-n3ccnn3)nccc12	0.027	> 40
C[C@@H]1CN(C(=O)c2ccccc2)CCN1S(=O)(=O)c1c[nH]c2cccc(F)c12	0.2	> 40
C[C@@H]1CN(C(=O)c2ccccc2)CCN1S(=O)(=O)c1c[nH]c2c(F)ccc(F)c12	0.37	> 40
NC(=O)[C@@H]1CN(C(=O)c2ccccc2)CCN1S(=O)(=O)c1c[nH]c2ncccc12	> 20	> 40
NC(=O)[C@H]1CN(C(=O)c2ccccc2)CCN1S(=O)(=O)c1c[nH]c2ncccc12	> 20	> 40
C[C@@H]1CN(C(=O)c2ccccc2)CCN1S(=O)(=O)c1c[nH]c2c(F)c(F)c(F)c(F)c12	4.7	> 40
O=C(c1ccccc1)N1CCN(S(=O)(=O)c2c[nH]c3ncccc23)CC1	22	> 40
C[C@@H]1CN(C(=O)c2ccccc2)CCN1S(=O)(=O)c1c[nH]c2c(-n3cncn3)nccc12	0.15	> 40
C[C@@H]1CN(C(=O)c2ccccc2)CCN1S(=O)(=O)c1c[nH]c2ccc(F)cc12	3.6	> 40
O=C(C(=O)N1CCN(C(=O)c2ccccc2)CC1)c1c[nH]c2ncccc12	0.52	> 40
C[C@@H]1CN(C(=O)c2ccccc2)CCN1S(=O)(=O)c1c[nH]c2ccc(C#N)cc12	> 20	> 40
COc1ncc(OC)c2c(C(=O)C(=O)N3CCN(C(=O)c4ccccc4)C[C@H]3C)c[nH]c12	0.005	> 40
C[C@@H]1CN(C(=O)c2ccccc2)CCN1S(=O)(=O)c1c[nH]c2c(-n3cc(CF)nn3)nccc12	0.24	> 40
COc1cc2c(S(=O)(=O)N3CCN(C(=O)c4ccccc4)C[C@H]3C)c[nH]c2cn1	9.2	> 40

Compound	IC50 [1] [µM]	CC50 [2] [µM]
Cc1csc(C(=O)N2CCN(S(=O)(=O)c3c[nH]c4ncccc34)[C@H](C)C2)c1	1.9	> 40
C[C@@H]1CN(C(=O)c2ccn(C)n2)CCN1S(=O)(=O)c1c[nH]c2ncccc12	2.4	> 40
C[C@@H]1CN(C(=O)c2ccccc2)CCN1C(=O)C(=O)c1c[nH]c2ncccc12	0.03	> 40
CC1CN(C(=O)c2ccccc2)CCN1S(=O)(=O)c1c[nH]c2c(Cl)nccc12 (racemic)	11	> 40
CC1CN(C(=O)c2ccccc2)CCN1S(=O)(=O)c1c[nH]c2c(-n3cncn3)nccc12 (racemic)	0.2	> 40
COCc1cn(-c2ncc(F)c3c(S(=O)(=O)N4CCN(C(=O)c5ccccc5)CC4C)c[nH]c23)nn1 (racemic)	0.58	> 40
CC1CN(C(=O)c2ccccc2)CCN1S(=O)(=O)c1c[nH]c2c(-n3cc(CN(C)C)nn3)nccc12 (racemic)	1.1	> 40
Cc1cn(-c2nccc3c(S(=O)(=O)N4CCN(C(=O)c5ccccc5)CC4C)c[nH]c23)nn1 (racemic)	0.86	> 40
CC1CN(C(=O)c2ccccc2)CCN1S(=O)(=O)c1c[nH]c2c(-c3cc[nH]n3)nccc12 (racemic)	0.14	> 40
CC1CN(C(=O)c2ccccc2)CCN1S(=O)(=O)c1c[nH]c2c(-c3cccnc3)nccc12 (racemic)	0.64	> 40
CC1CN(C(=O)c2ccccc2)CCN1S(=O)(=O)c1c[nH]c2c(-c3nccs3)nccc12 (racemic)	0.5	> 40
COc1cc2c(S(=O)(=O)N3CCN(C(=O)c4ccccc4)CC3C)c[nH]c2cn1 (racemic)	> 40	> 40
CC1CN(C(=O)c2ccccc2)CCN1S(=O)(=O)c1c[nH]c2c(-n3cccn3)nccc12 (racemic)	0.3	> 40
CC1CN(C(=O)c2ccccc2)CCN1S(=O)(=O)c1c[nH]c2c(-n3cncn3)ncc(F)c12 (racemic)	0.08	> 40
CC1CN(C(=O)c2ccccc2)CCN1S(=O)(=O)c1c[nH]c2c(Cl)nc(Cl)cc12 (racemic)	> 40	> 40
CC1CN(C(=O)c2ccccc2)CCN1S(=O)(=O)c1c[nH]c2c(-n3ccnc3)nccc12 (racemic)	0.16	> 40
CC1CN(C(=O)c2ccccc2)CCN1S(=O)(=O)c1c[nH]c2c(-c3ccnc(N)n3)nccc12 (racemic)	0.5	> 40
CC1CN(C(=O)c2ccccc2)CCN1S(=O)(=O)c1c[nH]c2c(-c3ncon3)nccc12 (racemic)	1.24	> 40
Cc1ncn(-c2nccc3c(S(=O)(=O)N4CCN(C(=O)c5ccccc5)CC4C)c[nH]c23)n1 (racemic)	0.24	> 40

Source: ChEMBL document CHEMBL1138356, “Design and synthesis of human immunodeficiency virus entry inhibitors: sulfonamide as an isostere for the alpha-ketoamide group” (J Med Chem, 2007)
